The term MIC denotes the lowest concentration that inhibits growth of the organism.

Values after ≈ are worked out from the molar mass of the structure shown.

The first series has as its system Mycobacterium tuberculosis. The series is described as follows: Antibacterial activity against Mycobacterium tuberculosis H37Ra assessed as inhibition of bacterial growth incubated for 7 days by BacTiter-Glo reagent based assay. The format is functional. The note with it: 168 h, time 7 day. Put shortly:
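M. tuberculosis H37Ra pre-grown 14 days in 7H9 with palmitic acid, casitone, BSA, catalase and 0.2% glycerol (37°C, 180 rpm, 85% rH). Diluted to McFarland 1, then to 1 × 10⁶ cells/mL. Compounds were in DMSO. Plates were held 7 days microaerophilic at 37°C/5% CO₂, with ATP luminescence read-out. MIC was the lowest concentration giving ≥85% inhibition versus blank-normalised untreated growth.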
`c1ccc(-c2nc(-c3ccccn3)n3c2ccc2ccccc23)cc1`: the MIC amounted to 25 µM (≈ 8.03 µg/mL). Same read-out and setting: with `c1ccc(-c2nc(-c3cccc4ccccc34)n3c2ccc2ccccc23)nc1` the figure was 1 µM (≈ 0.371 µg/mL). Same read-out and setting: with `c1ccc(-c2nc(-c3cc4ccccc4cn3)c3ccc4ccccc4n23)cc1` the figure was 0.5 µM (≈ 0.186 µg/mL). The same measure, in the same setting: in the case of `c1ccc(-c2nc(-c3ccccn3)n3c2ccc2ccccc23)nc1` it was 6 µM (≈ 1.93 µg/mL).

Staying with this series, now noted: time 7.0 day.
Consider GENTAMICIN, for which the MIC was found to be 4 µM.

Another series deals with Calu-3. Kind of series: Cytotoxicity against human Calu-3 cells assessed as reduction in cell viability at 100 uM incubated for 48 hrs by CellTiter-Glo Luminescent Cell Viability assay. The format is toxicity, cell-based. The note with it: calu-3, 48 h. The gist of the method: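 Confluent Calu-3 cells in DMEM/F-12 GlutaMAX with 10% FCS and 1% penicillin/streptomycin, 37°C, 5% CO2. Compounds were dissolved in DMSO (10 mM stocks) and tested once at 100 μM final with 1% DMSO, in triplicate, for 48 h. ATP luminescence was normalized to the DMSO control (100%). Viability below 80% was classed as cytotoxic. Ionomycin 100 μM served as positive control.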
(In ATP-based viability assays light output follows the ATP content of the culture.)
For the molecule `c1ccc(N(c2ccccc2)c2nc(-c3ccccn3)c3ccc4ccccc4n23)cc1`, the Activity result is on record as “Non-Toxic”. The same measure, in the same setting: with `c1ccc(-c2ccc(-c3nc(-c4ccccc4)n4c3ccc3ccccc34)nc2)cc1` the entry was “Non-Toxic”. On the same count and under the same terms, with `c1ccc(-c2nc(-c3cccs3)c3ccc4ccccc4n23)cc1` the entry was “Non-Toxic”; with `c1ccc(-c2nc(-c3ncccn3)c3ccc4ccccc4n23)cc1`, “Toxic”.

As for `c1ccc(-c2nc(-c3ccccc3)n3c2ccc2ccccc23)cc1`, the Activity entry is “Non-Toxic”. Turning to `c1ccc(-c2nc(-c3ccccn3)n3c2ccc2ccccc23)cc1`, the Activity result is given as “Toxic”.

For the molecule `c1ccc(-c2nc(-c3ccccn3)c3ccc4ccccc4n23)cc1`, the Activity entry is “Toxic”. Still for that read-out and setting: with `c1ccc(-c2nc(-c3cccc4ccccc34)n3c2ccc2ccccc23)nc1` the entry was “Toxic”; with `COc1ccccc1-c1nc(-c2ccccc2)n2c1ccc1ccccc12`, “Non-Toxic”. The same measure, in the same setting: with `c1ccc(-c2nc(-c3cc4ccccc4cn3)c3ccc4ccccc4n23)cc1` the entry was “Non-Toxic”; with `c1ccc(-c2nc(-c3ccccn3)n3c2ccc2ccccc23)nc1`, “Non-Toxic”; with `CN(C)c1ccccc1-c1nc(-c2ccccc2)n2c1ccc1ccccc12`, “Toxic”.

Another series concerns Mycobacterium tuberculosis. Kind of series: Antibacterial activity against Mycobacterium tuberculosis. The format is functional.
Conditions: not given
Regarding `C[C@H]1COc2c(N3CCN(C)CC3)c(F)cc3c(=O)c(C(=O)O)cn1c23` [LEVOFLOXACIN ANHYDROUS], 0.8 µM (≈ 0.289 µg/mL) was the least that counted as inhibitory (MIC). On the same count and under the same terms, in the case of `COc1nc2ccc(Br)cc2cc1[C@@H](c1ccccc1)[C@@](O)(CCN(C)C)c1cccc2ccccc12` [BEDAQUILINE] it was 0.03 µM (≈ 0.0167 µg/mL); in that of `NCC[C@H](O)C(=O)N[C@@H]1C[C@H](N)[C@@H](O[C@H]2O[C@H](CN)[C@@H](O)[C@H](O)[C@H]2O)[C@H](O)[C@H]1O[C@H]1O[C@H](CO)[C@@H](O)[C@H](N)[C@H]1O` [AMIKACIN], 0.4 µM (≈ 0.234 µg/mL); in that of `CC[C@@H](CO)NCCN[C@@H](CC)CO` [ETHAMBUTOL], 0.3 µM (≈ 0.0613 µg/mL). For the molecule `CCc1cc(C(N)=S)ccn1` [ETHIONAMIDE], it took 10 µM (≈ 1.66 µg/mL) to inhibit growth (MIC). `NNC(=O)c1ccncc1` [ISONIAZID] gave an MIC of 0.3 µM (≈ 0.0411 µg/mL).
